# RanGTP-Imp inh: inhibitors of RanGTP-importin-beta interaction, primary screen, biochemical, FRET, CFP-Ran, YFP-importin-beta, homogeneous; cell-free CFP-Ran/YFP-importin-beta FRET ratio; Ran GTPase (GTP-bound) - importin-beta complex; actives 1.1% (n = 300,000); inhibition, % (concentration not given with the values); AID 2216, 2009;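 active = more than half of the replicate wells show a fall in the fluorescence ratio signal beyond about 16%, limit read from the data, passing the limit was not always enough; inconclusive = exactly half of the replicate wells pass the set limit; inactive = fewer than half of replicates pass the limit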
# EBV gp42 inh: Epstein-Barr virus gp42 inhibitors, primary screen, biochemical, uHTS, fluorescence polarization. inhibition, % (tested at 21.74 µM). Fluorescence polarization binding assay, mP read-out. actives 0.42% (n = 220,000); in the data active = inhibition above about 50%
# Runt-CBFb FRET: inhibitors of RUNX1 Runt–CBFb binding, primary screen, biochemical, FRET, Cerulean-Runt, Venus-CBFb, uHTS; Runt-related transcription factor 1 (Homo sapiens) + Core-binding factor subunit beta …; Cerulean-Runt/Venus-CBFb FRET ratio 530/480, 1 h; inhibition, % at 20 µM; actives 0.46% (n = 220,000);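 active = inhibition over about 50% at 20 µM in the single-dose screen, limit read from the data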
#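 Measured by: fluorescence energy transfer, 422 nm excitation, 530/480 nm emission; Assay system: Cerulean-Runt domain; Medium: Tris pH 7.5 buffer with BSA; Measure: loss of energy transfer signal; Controls: 5 µM unlabeled CBFb as full-inhibition high control; Incubation: protein complex preformed 1 h, compound exposure 1 h, room temperature, dark.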
# MEX-5 binding: MEX-5 zinc finger RNA-binding disruptors – biochemical, C. elegans, fluorescence polarization, MLPCN library, primary screen | MEX-5/FITC-TCR2 RNA binding; hits give low values | activity score (negative = inhibition of binding), % at 10 µM | actives 0.38% (n = 300,000);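 active = inhibition past about -25% in most replicates, and total fluorescence under double the plate's negative control median, limit read from the data; inconclusive = replicates evenly split on the limit, or fluorescence at least double controls; inactive = too little inhibition in most replicates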
# LANA-H2B inh: blockers of LANA interaction with H2A/H2B – biochemical, FP readout, HTS, primary screen; Protein LANA1 (Human herpesvirus 8 type P (isolate GK18)), Q9QR71; cell-free LANA-H2A/H2B peptide, fluorescence polarization; inhibition, % (concentration not given with the values); actives 0.6% (n = 320,000); in the data active = inhibition mostly above about 10%, no sharp cut-off; inactive = mostly below about 6.7%
# Runt-SMMHC FRET: inhibitors of RUNX1 Runt–CBFb-SMMHC binding, primary screen, biochemical, FRET, Cerulean-Runt, Venus-CBFb-SMMHC, uHTS. Cerulean-Runt/Venus-CBFb-SMMHC FRET ratio 530/480, 1 h. inhibition, % at 20 µM. actives 0.74% (n = 220,000). Runt-related transcription factor 1 (Homo sapiens) + Core-binding factor subunit beta …;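 active = mean inhibition across duplicate retests at 20 µM reaching about 50%, limit read from the data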;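 also: inhibitors lower the FRET ratio by blocking Runt binding to CBFb-SMMHC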
# Numbers stand for hits; n = inactive; u = inconclusive; x = no result given; + = active, no number. The list is not random: actives were taken first. Their share in the collection is about 2.4%.
SMILES,RanGTP-Imp inh,EBV gp42 inh,Runt-CBFb FRET,MEX-5 binding,LANA-H2B inh,Runt-SMMHC FRET
CCN(C(=O)CSc1nc2ccccc2c(=O)n1-c1ccccc1F)C1CCS(=O)(=O)C1 (configuration not stated),x,x,x,x,n,x
COc1cc(OC)cc(C(=O)Nc2nnc(SCC(=O)NCc3ccco3)s2)c1,n,x,x,n,39.2,x
Cc1cccn2c(=O)c3cc(C(=O)NCCCn4ccnc4)n(C)c3nc12,n,n,n,n,n,n
Cc1cccn2c(=O)c3cc(C#N)c(=NC(=O)c4ccccc4)n(Cc4ccco4)c3nc12,110.5,x,x,n,n,x
Cc1ccn(CCC(=O)O)n1,n,n,n,n,n,n
Cc1nc2nc(-c3ccccc3)cn2nc1C,111.3,n,n,n,n,60.5
Cc1ccc(NC(=O)C(C)c2cccc(C(=O)c3ccccc3)c2)cc1O (configuration not stated),n,n,n,n,n,n
Cc1nc2c(C)cccn2c(=O)c1NC(=O)c1ccco1,n,x,x,n,n,x
Cc1ccc(NS(=O)(=O)c2c(F)cc(F)c(Cl)c2F)cc1S(=O)(=O)N1CCOCC1,x,x,x,x,n,x
Cc1occc1C(=O)N/N=C/C1=C(N2CCOCC2)C(=C\c2ccc(Cl)cc2Cl)/CC1,n,n,n,-54,n,n
O=C(N/N=C/c1sc(N2CCOCC2)nc1-c1ccccc1)c1ccccc1Cl,29.9,n,n,n,n,n
CCn1c(=O)c2ccccc2n(CC(=O)NC2CCCCC2)c1=O,n,x,x,n,n,x
Cc1ccc(OCC(=O)OCCN2C(=O)c3ccccc3C2=O)cc1C,n,n,n,n,19,n
O=c1c(Oc2ccccc2Br)c(C(F)(F)F)oc2c(CN3CCCC3)c(O)ccc12,50.8,n,n,n,n,n
O=C(NCc1ccccc1)c1ccc(NC(=O)c2ccccc2F)cc1,n,x,x,n,n,x
Cc1c(N)cc(N)cc1C(=O)O,n,n,n,-49,n,n
O=c1c(/C=C(\O)c2ccccc2)nc2ccccc2n1-c1ccccc1,71.6,175.6,n,-52.8,n,n
CC(=O)c1ccc(C(=O)Nc2sc3c(c2C(N)=O)CCN(Cc2ccccc2)C3)cc1,55,x,x,-37,n,x
O=C(Nc1ccc(SC(F)F)cc1)C1=CC=CN2CCS(=O)(=O)N=C12,x,x,x,x,n,x
O=C(Nc1ccc([N+](=O)[O-])cc1Br)c1cc2ccccc2nc1Cl,n,n,n,n,n,n
COc1ccc(OC)c2c1C(=O)c1ccccc1C2=O,n,+,n,u,n,n
N=C1C(=O)OCC1c1ccccc1NC(=O)CN1CCOCC1 (configuration not stated),41,n,n,n,n,n
CCN(C(=O)CN1CCCCC1)c1c(N)n(Cc2ccccc2)c(=O)[nH]c1=O,x,x,x,x,n,x
COC(=O)c1c(C)c2c(C)cc3ccccn3c-2c1C(=O)OC,n,n,n,n,n,n
Cc1ccc(/C=C/C(=O)O)cc1S(=O)(=O)N1CCCCC1,n,n,n,-29.6,n,n
SMILES,RanGTP-Imp inh,EBV gp42 inh,Runt-CBFb FRET,MEX-5 binding,LANA-H2B inh,Runt-SMMHC FRET
Cc1ccc(OCC(=O)N(C)Cc2ccccc2)c([N+](=O)[O-])n1,n,n,n,n,16.6,n
CCOP(=O)(OCC)c1nc(Cc2ccccc2)oc1NCc1ccccc1,n,n,n,n,n,n
Cc1ccc(Nc2ccncc2S(N)(=O)=O)cc1,n,x,x,n,n,x
CS(=O)(=O)c1ccc(C(=O)OCC(=O)N(CCc2ccccc2)Cc2ccccc2)cc1,n,x,x,n,n,x
Cc1cc(C)c(C#N)c(SC(F)F)n1,98,n,n,n,n,n
COCC1CCN(C(=O)CC2C(=O)NCCN2Cc2cccc(Oc3ccccc3)c2)CC1 (configuration not stated),n,x,x,-26,n,x
Cc1cc(-c2nc3cccnc3s2)ccc1NS(=O)(=O)c1cccs1,91.8,n,127.8,n,n,107.3
O=C(/C=C/c1ccc(OCCCF)cc1)Nc1ccnc(-c2ccncc2)n1,n,n,n,n,n,n
CCN(C(=O)COC(=O)C1CCN(S(=O)(=O)c2c(Cl)cccc2Cl)CC1)C1CCCCC1,n,x,x,n,n,x
COCCn1c(SCC(=O)Nc2cccnc2Cl)nc2cc(Cl)ccc2c1=O,x,x,x,x,n,x
CCC(C)NC(=O)c1ccccc1-c1nc2ccccc2[nH]1 (configuration not stated),n,n,n,n,n,n
COc1ccc(OC(=O)N2CCOCC2)cc1,n,x,x,n,n,x
CCOc1ccc(NS(=O)(=O)c2ccc3c(c2)CCN3C(=O)C2CCC2)cc1,n,n,n,n,n,n
COc1ccccc1C1C2=C(CC(C)(C)CC2=O)N(CC(=O)O)C2=C1C(=O)CC(C)(C)C2,164,x,x,n,n,x
CCCC(=O)Nc1nn(C)c2nc3ccc(C)cc3cc12,u,x,x,n,n,x
O=C1C=C(Nc2ccc(Cl)cc2)CC(c2ccco2)C1 (configuration not stated),28.8,n,n,n,n,n
Cc1[nH][nH]c(=O)c1N=Nc1ccc(S(N)(=O)=O)cc1,n,x,x,-58.9,n,x
COc1ccc(N2C(=O)c3ccc(C(=O)Nc4ccccc4O)cc3C2=O)cc1,n,x,x,n,15.1,x
N#Cc1c2c(c(-n3cnc4ccccc43)n3c1nc1ccccc13)CCC2,n,n,x,n,n,n
COC(=O)CCC(=O)OC1(C)C(=O)C2=CN(Cc3ccco3)C(c3ccc(OC)cc3)=CC2=C(Br)C1=O (configuration not stated),n,x,x,-37.1,n,x
COc1ccc2nc(C)cc(N3CCOCC3)c2c1,n,84.3,n,n,n,n

# Screening results as filed in PubChem.
